For assay [1], the target named is T1, Neuromedin-K receptor (Homo sapiens) (UniProt P29371).
T1 sequence (whole entry): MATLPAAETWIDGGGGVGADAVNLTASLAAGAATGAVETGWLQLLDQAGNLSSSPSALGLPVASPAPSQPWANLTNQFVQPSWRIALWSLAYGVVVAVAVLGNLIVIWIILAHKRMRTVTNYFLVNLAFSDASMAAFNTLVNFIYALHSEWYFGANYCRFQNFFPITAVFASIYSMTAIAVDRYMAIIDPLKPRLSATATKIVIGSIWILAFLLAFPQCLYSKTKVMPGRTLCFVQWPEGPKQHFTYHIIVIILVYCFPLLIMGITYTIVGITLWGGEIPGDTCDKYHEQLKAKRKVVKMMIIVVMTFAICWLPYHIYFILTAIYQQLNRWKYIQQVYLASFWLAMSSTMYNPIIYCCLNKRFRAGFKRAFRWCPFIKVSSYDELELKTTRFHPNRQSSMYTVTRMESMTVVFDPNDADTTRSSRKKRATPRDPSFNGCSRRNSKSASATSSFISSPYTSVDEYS
The assay can be described thus: Antagonist activity against human NK3 receptor expressed in CHO cells assessed as inhibition of senktide-induced increase of intracellular calcium level at 50 uM after 10 mins by fluorescent plate-reader analysis relative to control. The format is functional, cell-based. In outline:
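hNK3R-expressing CHO cells were preincubated 10 min with test compound at 50 μM. The calcium response to 200 nM senktide was then measured and expressed as percent inhibition versus the senktide response without antagonist.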

Assay [2] concerns the target T2, Neuromedin-K receptor (Homo sapiens, UniProt P29371).
T2 sequence (P29371 whole entry): T1 sequence (whole entry)
The assay is described as follows: biochemical.

For assay [3], the target named is T2, Neuromedin-K receptor. The assay can be described thus: Antagonist activity against human NK3 receptor expressed in HEK293 cells assessed as inhibition of MePhe7-NKB-induced increase of intracellular calcium level by fluorescent plate-reader analysis. It counts as functional, cell-based. Conditions: in the assay text read “CHO cells” for “HEK293 cells”. In short, it runs like this:
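Calcium responses to 50 nM MePhe7-NKB were measured across increasing antagonist concentrations, and IC50 was derived from the concentration-response curve.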

Assay [4] concerns the target T2, Neuromedin-K receptor. The assay can be described thus: Antagonist activity against human NK3 receptor expressed in CHO cells assessed as inhibition of senktide-induced increase of intracellular calcium level after 10 mins by fluorescent plate-reader analysis relative to control.
Assay [5] has as its target T1, Neuromedin-K receptor (Homo sapiens). Conditions: CHO.

The text below walks through data of ChEMBL document CHEMBL1275402, “Virtual screening to identify novel antagonists for the G protein-coupled NK3 receptor” (J Med Chem, 2010).

Regarding `CCOC(=O)c1nn(C)c2c1CN(C(=O)c1cc(-c3ccccc3)nc3ccccc13)CC2`, the inhibition in assay [1] worked out at 8%.
As for `Cc1ccc(-c2cc(C(=O)NCCc3ccccc3)c3ccccc3n2)cc1`, the inhibition in assay [1] was found to be 17%.
In the case of `Nc1c(-c2ccccc2)nc2ccccc2c1C(=O)NC(c1cccc(F)c1)C1CC1` (configuration not stated), at Neuromedin-K receptor [2], the Ki was 3.16 nM.
In the case of `Cc1nc(-c2ccncc2)n2c1CN(C(=O)C1Cc3ccccc3O1)CC2` (configuration not stated), the inhibition in assay [1] was determined as 6%.
Regarding `CCCC(NC(=O)c1cc(-c2ccccc2)nc2ccccc12)c1ccccc1` (configuration not stated), on Neuromedin-K receptor [2], the Ki was 50.1 nM.
`CCCCCCCC(NC(=O)c1cc(-c2ccccc2)nc2ccccc12)c1ccccc1` (configuration not stated): affinity on Neuromedin-K receptor [2] was put at a Ki of 5010 nM.
As for `CCCCCCc1c(-c2ccccc2)nc2ccccc2c1C(=O)NC(CC)c1ccccc1` (configuration not stated), the Ki on Neuromedin-K receptor [2] is 50.1 nM. This Ki is about 100-fold lower than that of the compound before.
The same measure, in the same setting: to `O=C(NC(CCO)c1ccccc1)c1cc(-c2ccccc2)nc2ccccc12` (configuration not stated) belongs 398 nM.
Same read-out and setting: the result for `CCC(NC(=O)c1c(-c2ccccc2)c(-c2ccccc2)nc2ccccc12)c1ccccc1` (configuration not stated) reads 50.1 nM.
Turning to `COc1cccc(-c2nc3c(NCc4ccncc4)nccc3[nH]2)c1F`, in assay [1], the inhibition is 39%.
For `CCC(NC(=O)c1cc(-c2ccccc2)nc2ccccc12)c1ccccn1` (configuration not stated), the inhibition in assay [1] came out at 82%. For the same compound, the IC50 on Neuromedin-K receptor [3] was 1400 nM; on Neuromedin-K receptor [2] it was 5.2 nM; on Neuromedin-K receptor [4], 900 nM.
Take `Cc1ccc(CNC(=O)c2cc(-c3ccccc3)nc3ccccc23)cc1`: the inhibition in assay [1] was 21%.
For the compound `CCC(NC(=O)c1c(N)c(-c2ccc(F)cc2)nc2ccccc12)c1ccccc1` (configuration not stated), affinity on Neuromedin-K receptor [2] was put at a Ki of 7.94 nM.
For the compound `Cc1ccc(-c2cc(C(=O)NC(C)c3ccccc3)c3ccccc3n2)c(C)c1` (configuration not stated), the inhibition in assay [1] came to 18%.
The compound `O=C(NC(c1ccccc1)C(F)(F)F)c1cc(-c2ccccc2)nc2ccccc12` (configuration not stated) gave a Ki at Neuromedin-K receptor [2] of 501 nM.
In the case of `CNC(=O)C(NC(=O)c1cc(-c2ccccc2)nc2ccccc12)c1ccccc1` (configuration not stated), at Neuromedin-K receptor [2], affinity was put at a Ki of 501 nM.
Turning to `CCCc1c(-c2ccccc2)nc2ccccc2c1C(=O)NC(CC)c1ccccc1` (configuration not stated), affinity on Neuromedin-K receptor [2] was put at a Ki of 12.6 nM.
The same measure, in the same setting: to `CCC(NC(=O)c1c(OC)c(-c2ccccc2)nc2ccccc12)c1ccccc1` (configuration not stated) belongs 6.31 nM; to `O=C(NC(Cc1ccccc1)c1ccccc1)c1cc(-c2ccccc2)nc2ccccc12` (configuration not stated), 3160 nM.
Consider `Cc1ccc(-c2cc(C(=O)NCc3ccc(F)cc3)c3ccccc3n2)cc1`, for which the inhibition in assay [1] amounted to 7%.
In turn, `COC(=O)CC(NC(=O)c1cc(-c2ccccc2)nc2ccccc12)c1ccccc1` (configuration not stated) gave a Ki on Neuromedin-K receptor [2] of 1000 nM.
Regarding `c1ccc(CNc2nccc3[nH]c(-c4ccccc4)nc23)cc1`, the inhibition in assay [1] stood at 42%.
Turning to `CCCCc1c(-c2ccccc2)nc2ccccc2c1C(=O)NC(CC)c1ccccc1` (configuration not stated), the affinity on Neuromedin-K receptor [2], expressed as Ki, was 15.8 nM.
On the same count and under the same terms, to `NC(=O)C(NC(=O)c1cc(-c2ccccc2)nc2ccccc12)c1ccccc1` (configuration not stated) belongs 1000 nM; to `CC(C)C(NC(=O)c1cc(-c2ccccc2)nc2ccccc12)c1ccccc1` (configuration not stated), 79.4 nM; to `CCC(NC(=O)c1c(N)c(-c2cccc(F)c2)nc2ccccc12)c1ccccc1` (configuration not stated), 3.98 nM.
As for `CC(NC(=O)c1cc(-c2ccccc2)nc2ccccc12)c1ccccc1` (configuration not stated), the inhibition in assay [1] came out at 61%. Further, the IC50 is 9900 nM at Neuromedin-K receptor [3], 33.5 nM against Neuromedin-K receptor [2] and 2200 nM at Neuromedin-K receptor [4]. This compound also had a Ki at Neuromedin-K receptor [2] of 251 nM.
As to `O=C(NCc1ccccc1)c1cc(-c2ccccc2)nc2ccccc12`, the inhibition in assay [1] was 30%.
`O=C(NC(CO)c1ccccc1)c1cc(-c2ccccc2)nc2ccccc12` (configuration not stated): on Neuromedin-K receptor [2], the Ki was 200 nM.
As for `O=C(NCc1ccccn1)c1cc(-c2ccccc2)nc2ccccc12`, in assay [1], the inhibition amounted to 17%.
As for `O=C(NCc1ccc(Cl)cc1)c1cc(-c2ccccc2Cl)nc2ccccc12`, in assay [1], the inhibition was determined as 14%.
Regarding `O=C(NCc1ccc(Cl)cc1)c1cc(-c2ccc(Cl)cc2)nc2ccccc12`, the inhibition in assay [1] amounted to 13%.
Take `Nc1c(-c2cccc(F)c2)nc2ccccc2c1C(=O)NC(c1ccccc1)C1CC1` (configuration not stated): affinity at Neuromedin-K receptor [2] was put at a Ki of 10 nM.
Consider `Cc1cccc(-c2nc3c(NCc4ccccc4)nccc3[nH]2)c1`, for which the inhibition in assay [1] stood at 40%.
Turning to `CCCN1N=C(C(=O)NC(C)c2ccccc2)C2CN(CC)CCC21` (configuration not stated), the inhibition in assay [1] is 6%.
With `O=C(NCCc1ccccc1)c1cc(-c2ccccc2)nc2ccccc12`, the inhibition in assay [1] turned out to be 54%.
As for `Nc1c(-c2cccc(F)c2)nc2ccccc2c1C(=O)NC(c1cccc(F)c1)C1CC1` (configuration not stated), the affinity on Neuromedin-K receptor [2] corresponds to a Ki of 6.31 nM.
Regarding `COc1ccc(-c2cc(C(=O)NC(C)c3ccccn3)c3ccccc3n2)cc1OC` (configuration not stated), in assay [1], the inhibition was 16%.
Consider `CC(=O)C(NC(=O)c1cc(-c2ccccc2)nc2ccccc12)c1ccccc1` (configuration not stated), for which the Ki on Neuromedin-K receptor [2] was 25.1 nM.
On Neuromedin-K receptor [2], `Nc1c(-c2ccccc2)nc2ccccc2c1C(=O)NC(c1ccccc1F)C1CC1` (configuration not stated) gave an inhibition constant Ki of 5.01 nM.
In the case of `CC(=O)N(C)C1(c2ccccc2)CCN(CCC[C@]2(c3ccc(Cl)c(Cl)c3)CCCN(C(=O)c3ccccc3)C2)CC1`, in assay [5], the Ks was 1 nM.
`Cc1ccc(CNC(=O)c2cc(-c3ccc(C)cc3C)nc3ccccc23)cc1`: the inhibition in assay [1] was found to be 9%.
As to `Nc1c(-c2ccccc2)nc2ccccc2c1C(=O)NC(c1ccccc1)C1CC1` (configuration not stated), on Neuromedin-K receptor [2], affinity was put at a Ki of 5.01 nM. That is a single-digit nanomolar value.
The same measure, in the same setting: to `CN(C)C(=O)C(NC(=O)c1cc(-c2ccccc2)nc2ccccc12)c1ccccc1` (configuration not stated) belongs 501 nM.
At Neuromedin-K receptor [2], `CCCCC(NC(=O)c1cc(-c2ccccc2)cc2ccccc12)c1ccccc1` (configuration not stated) gave a Ki of 158 nM. This Ki is about 3.2-fold lower than that of the compound before.
